# HCT116 bCat-KO – beta-catenin-lacking colon tumor cell growth suppression; HCT116 beta-catenin knockout viability, CellTiter-Glo, 60 h; active compounds read low; viability, % at 10 µM; 140,000 compounds, 1.5% hits; AID 818;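 active = viability at or under a set limit, the compound median less 4 SD, cut at about 6% in these data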;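 note: 0% = Hyamine 1622 control at 20 µM and 100% = untreated cell control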
# PTK2B oligo ant – Pyk2 (human) oligomerization antagonism; Q293 cells, Pyk2 FERM NanoBiT luminescence; active compounds read low; z-score (the deposit names both 25 µM and 10 µM); 99,000 compounds, 0.83% hits;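 active = Z-score of -3 or lower, scaled per plate to the spread of control and sample wells; inactive = z-score above -3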;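 note: negative z-score means lost luminescence so less FERM oligomerization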
# Target sequence (Q14289 whole entry, looked up): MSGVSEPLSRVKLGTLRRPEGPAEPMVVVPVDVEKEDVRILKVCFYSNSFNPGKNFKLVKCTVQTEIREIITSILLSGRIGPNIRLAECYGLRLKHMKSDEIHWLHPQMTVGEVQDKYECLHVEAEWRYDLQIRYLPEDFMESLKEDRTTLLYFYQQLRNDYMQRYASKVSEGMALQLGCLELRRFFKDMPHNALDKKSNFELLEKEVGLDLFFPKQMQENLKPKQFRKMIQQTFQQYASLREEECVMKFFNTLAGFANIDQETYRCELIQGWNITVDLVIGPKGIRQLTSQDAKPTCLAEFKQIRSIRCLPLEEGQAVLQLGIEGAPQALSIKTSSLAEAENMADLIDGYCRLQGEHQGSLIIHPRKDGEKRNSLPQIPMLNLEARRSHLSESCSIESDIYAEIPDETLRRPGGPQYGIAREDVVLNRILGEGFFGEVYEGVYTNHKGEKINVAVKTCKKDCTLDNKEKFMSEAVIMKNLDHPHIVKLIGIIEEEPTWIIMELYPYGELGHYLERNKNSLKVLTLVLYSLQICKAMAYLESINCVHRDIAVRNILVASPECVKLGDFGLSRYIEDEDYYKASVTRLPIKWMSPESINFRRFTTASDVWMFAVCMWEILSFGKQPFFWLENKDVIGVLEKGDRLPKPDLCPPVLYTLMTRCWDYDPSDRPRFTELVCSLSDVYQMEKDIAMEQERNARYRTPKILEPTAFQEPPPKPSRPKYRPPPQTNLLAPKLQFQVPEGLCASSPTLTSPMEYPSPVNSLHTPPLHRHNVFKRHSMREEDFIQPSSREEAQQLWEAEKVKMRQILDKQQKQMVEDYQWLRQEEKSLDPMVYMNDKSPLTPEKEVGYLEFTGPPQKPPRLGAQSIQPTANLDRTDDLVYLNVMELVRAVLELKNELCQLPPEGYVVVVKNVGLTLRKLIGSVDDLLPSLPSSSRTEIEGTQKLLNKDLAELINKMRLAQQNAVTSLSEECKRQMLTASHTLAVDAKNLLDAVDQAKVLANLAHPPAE
# PTEN del growth – growth suppressors of cells with PTEN tumor suppressor deletion. HCT116 PTEN-null viability, CellTiter-Glo, 60 h; active compounds read low. viability, % at 10 µM. 140,000 compounds, 1.2% hits. AID 827;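 active = viability at or below a set limit, 4 SD under the median of all tested compounds, cut at about 3.7% in these data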;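 note: PTEN knockout HCT116 line with beta catenin targeted HCT116 as companion control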
# HUVEC prolif 384 – human endothelial cell proliferation inhibition | HUVEC proliferation, CellTiter-Glo luminescence, 72 h; active compounds read low | viability, % at 10 µM (by protocol) | 86,000 compounds, 1.1% hits;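 active = viability at or below 30%; inactive = viability above 30%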;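 note: 100% = median luminescence of DMSO-only cell control wells on each plate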
# Fibroblast inh – blocks proliferation of human lung fibroblasts; 85,000 compounds, 1.1% hits; LL 47 human lung fibroblast viability, ATP luminescence; active compounds read low; AID 719; viability, % at 10 µM;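 active = viability at or below 50% in the single dose screen; inactive = viability above 50%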;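 note: compound exposure lasted 72 h before the ATP readout; 100% = median luminescence of untreated cell-only wells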
#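 Benchmarks: Cell-only wells, no compound | Test system: LL 47 human lung fibroblasts, passage 12 or lower | Input: 1,150 cells/well | Measured by: CellTiter-Glo luminescence measuring cellular ATP | Medium: IMEM, 15% FBS supplement | Schedule: Overnight attachment after seeding, then 72 h compound exposure at 37 °C | Doses: Compound addition at 0.1% DMSO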
# H69AR growth 86K – growth inhibitors of human H69AR lung tumor cells | H69AR lung tumor viability, ATP luminescence, 72 h; active compounds read low | viability, % at 10 µM | 85,000 compounds, 6% hits | AID 598;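 active = viability at or below 40%; inactive = viability above 40%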;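 note: multidrug resistant small cell line overexpressing MRP-1 efflux transporter; 100% = mean luminescence of untreated control wells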
# Starred values were filed as active, the others as inactive; x = no result given. Only a selection was taken, and hits are over-represented in it overall.
SMILES,HCT116 bCat-KO,PTK2B oligo ant,PTEN del growth,HUVEC prolif 384,Fibroblast inh,H69AR growth 86K
CCn1cc(C(=O)NCc2ccccc2)c(=O)c2cc(F)c(N3CCN(C(=O)c4ccco4)CC3)cc21,58.1,-2.09,44.1,63.0,92.9,11.9*
COc1ccc(-c2cnnc(N/N=C/c3c(C)nn(-c4ccccc4)c3Cl)n2)cc1,4.7*,x,2.9*,x,x,x
COc1cc(C(=O)CCN2CCC(c3ccccc3)C2)cc(OC)c1OC (configuration not stated),76.4,x,90.2,x,x,x
CCc1nc(SCC(=O)Nc2nccs2)c2oc3ccccc3c2n1,89.9,-0.91,93.2,69.3,76.0,13.2*
C(=C\c1nc(N2CCCC2)c2ccccc2n1)/c1ccccc1,1.8*,x,2.2*,x,x,x
N#Cc1cc2c(nc1SCC(=O)Nc1nccs1)CCCCC2,82.5,0.77,91.5,84.0,95.2,68.9
Cc1c(C(=O)N2CCc3ccccc3C2)sc2nc(-c3ccccc3)cn12,89.4,-0.29,93.4,87.1,101.5,67.7
COc1ccccc1-c1nc(C(N)=O)c2[nH]c(=O)n(-c3cccc(C)c3)c2n1,94.5,-1.22,82.5,x,x,x
CSc1nnc2c3ccccc3n(CCc3ccccc3)c2n1,63.7,-3.3*,79.0,72.7,86.1,79.3
Cc1cccc(NC(=O)c2cccc(Cn3cc(Br)c([N+](=O)[O-])n3)c2)c1C,64.2,0.01,60.6,x,x,x
CCOC(=O)N1CCC(Nc2ncnc3c2cnn3-c2ccccc2)CC1,93.1,-0.47,92.0,92.9,98.8,28.1*
CCn1cnc2c1c(=O)n(CC(=O)Nc1ccc3c(c1)OC(F)(F)O3)c(=O)n2Cc1ccccc1,89.0,-2.83,72.6,85.9,84.0,31.7*
O=C(Nc1cccc(C(F)(F)F)c1)c1ccccc1NC(=O)C1CCCCC1,90.1,x,88.6,x,x,x
CCNCCOC(c1ccccc1)c1ccccc1,93.4,0.72,101.5,90.3,96.7,89.4
CCOc1ccc(N=CC2=C(O)CC(C)(C)CC2=O)cc1,90.8,-0.58,96.5,75.7,93.2,39.8*
CCN1C=CC2=C(C#N)C(N)C(C#N)(C#N)C(c3ccccc3C(F)(F)F)C2C1 (configuration not stated),66.8,-0.32,71.5,92.5,94.1,53.8
Cc1ccc(OCc2nnc(SCC(=O)Nc3cccc4ccccc34)n2-c2ccccc2)cc1,53.7,-1.31,44.8,79.2,4.2*,18.3*
COc1cc2cc(CN(Cc3ccc4c(c3)OCO4)C(=O)c3ccco3)c(=O)[nH]c2cc1OC,x,1.29,x,86.9,100.0,52.0
COc1ccccc1NC(=S)c1ccccc1,81.2,x,99.2,x,x,x
Cc1cccc(N(CC(=O)N/N=C/c2cc([N+](=O)[O-])ccc2Cl)S(C)(=O)=O)c1C,7.8,-0.64,9.3,x,x,x
COc1ccc(CNc2ccc3c(c2)ncn3-c2ccccc2OC)cc1,66.5,-0.63,56.3,95.3,98.4,92.6
CCN(CC)c1nc(C#N)cc(-c2ccc(OC)cc2)n1,14.9,-0.27,17.9,68.1,80.3,31.9*
O=C(NNC(=O)c1ccco1)c1ccccc1,92.8,x,89.1,x,x,x
CC(OC(=O)c1cc(-c2cccnc2)nc2ccccc12)C(=O)Nc1ccc2ccccc2c1 (configuration not stated),84.3,x,79.5,x,x,x
CCOC(=O)c1cnn(-c2ccccc2)c1-n1cccc1C(=O)C(=O)Nc1ccccc1,81.2,-0.4,88.0,x,x,x
SMILES,HCT116 bCat-KO,PTK2B oligo ant,PTEN del growth,HUVEC prolif 384,Fibroblast inh,H69AR growth 86K
O=C(NCC1CC1)[C@@H]1C[C@H]1[C@@H](NP(=O)(c1ccccc1)c1ccccc1)c1ccccc1,0.2*,x,0.1*,x,x,x
Cc1ccc(C(C)C)c(Oc2nnnn2-c2ccccc2)c1,55.5,-2.83,62.1,84.4,87.1,30.2*
CCOc1ccc(N(CC(=O)Nc2cccc(Cl)c2)S(=O)(=O)c2c(C)noc2C)cc1,28.3,x,22.8,80.3,73.3,30.1*
C=C(C)CNC(=S)NNC(=O)CCn1c2ccc(Cl)cc2c2cc(Cl)ccc21,2.7*,0.23,3.5*,x,x,x
COC(=O)c1c(-c2ccc3ccccc3c2)csc1NC(=O)Cc1ccc(OC)c(OC)c1,102.5,-2.07,106.5,x,x,x
CCOc1ccc(S(=O)(=O)Nc2ccccc2C(=O)Nc2ccccc2N2CCOCC2)cc1,100.3,-3.13*,110.8,86.0,102.1,93.9
CNC(=O)N(C1=NCC(C)S1)c1ccc(F)cc1F (configuration not stated),87.1,2.07,92.2,76.0,91.6,86.6
Cc1cc(N=Cc2c(O)n(-c3ccc4c(c3)OCO4)c(=O)c3ccccc23)ccn1,82.8,-0.61,80.1,87.0,73.0,21.3*
c1ccc(-n2nnnc2Sc2ncnc3sc4c(c23)CCCC4)cc1,4.5*,0.2,3.9,x,x,x
Cc1ccc(CSc2nnc(-c3ccco3)o2)cc1,100.8,-0.21,102.7,117.3,101.0,109.0
CCOC(=O)c1nnc(-c2ccccc2)nc1Oc1ccc(Cl)cc1,24.5,-0.09,31.4,x,x,x
Nc1[nH]n2c(=O)c3c(nc2c1N=Nc1ccc(Cl)cc1)CCCC3,11.1,-0.4,10.0,x,x,x
CCc1ccc2oc(=O)cc(CN3CCN(c4ccc(F)cc4)CC3)c2c1,77.6,-2.2,76.5,39.7,26.2*,36.9*
c1ccc2[nH]c(CN3CCN(c4ncnc5c4oc4ccccc45)CC3)nc2c1,77.3,-0.75,76.4,86.9,96.5,7.1*
COc1ccc(OC)c(S(=O)(=O)Nc2ccc(O)c3ccccc23)c1,1.8*,-0.37,2.0*,2.3*,54.9,1.9*
COc1ccc(OC)c(NC(=O)COC(=O)c2c3c(nc4ccccc24)CCCC3)c1,12.4,-4.38*,10.5,x,x,x
COc1ccc(-c2nsc3c(N4CCN(S(=O)(=O)c5ccccc5)CC4)ncnc23)cc1,x,x,x,72.7,90.2,6.2*
CC(=O)c1sc(NC(=O)C2(F)C(F)(F)C(F)(F)C(F)(F)C(F)(F)C2(F)F)nc1C,16.1,-2.37,12.7,45.1,54.1,12.5*
O=C(NC(=S)Nc1ccccc1)c1csnn1,102.9,-0.01,105.5,x,x,x
COc1cccc(C(c2nnnn2Cc2ccccc2)N2CCN(C(=O)c3ccco3)CC2)c1OC (configuration not stated),82.7,-0.55,82.0,88.2,77.6,100.0
CCCn1c(SCc2cc(=O)[nH]c3ccccc23)nc2c1c(=O)n(C)c(=O)n2C,x,1.58,x,94.1,91.2,56.4
O=C(Nc1nc2n(n1)C(c1ccccc1)CC(c1ccc(Cl)cc1)N2)c1ccco1 (configuration not stated),44.4,-1.64,45.9,88.0,97.2,86.8
COc1ccccc1NC(=O)Cn1nc(-c2ccc(Cl)cc2)c2ccccc2c1=O,9.3,0.56,14.4,89.2,104.6,35.2*
CCOC(=O)Cc1nnc(Nc2ccc(C)cc2C)c2ccccc12,95.2,x,105.6,x,x,x

# Bioassay records as filed in PubChem BioAssay.
